In paper PMC4592802 (Journal of immunology (Baltimore, Md. : 1950), 2015):

How the values were obtained:
[1] = test system: CD4 on 3.L2 T cells; assay: Adhesion frequency assay for direct CD4 binding; parameters: species or system mouse; conditions: MCC:I-E^k at >4,000 molecules/μm^2; contact 5s; n≥3 cell pairs, 50 contacts each
Procedure, shortened: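 3.L2 T cells, negatively selected from 6–8-week mouse spleens, were brought by micropipette into repeated 5-s contacts with human RBCs. The RBCs were biotinylated, streptavidin-linked and coated with noncognate MCC:I-E^k at >4,000 molecules/μm². Site densities came from PE-antibody flow cytometry against standard beads. Adhesion was scored from RBC membrane deflection on retraction, with frequency taken from 50 contacts per cell pair.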

[2] = test system: 3.L2 TCR on CD8^+ 3.L2 T cells; assay: BFP force-clamp bond lifetime assay, CD8+ 3.L2 T cells; type: binding, mouse; conditions: for Bond lifetime versus force / Bond type under force: force-clamp, 5-40 pN, CD8+ 3.L2 T cells; for Bond type under force: >300 lifetime events per ligand; for Force at maximum ratio of bond lifetime of Hb to that of the peptide: ratio bond lifetime Hb/peptide vs force (Fig. 6B)
Procedure, shortened: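 Biomembrane force probe force-clamp used beads carrying streptavidin-maleimide and subsaturating biotinylated pMHC-II. Each bond was loaded to a preset force and held constant until it dissociated. pMHC density was adjusted to keep adhesion frequency <20%, for […] single bonds. >300 lifetimes per ligand were taken over 5-40pN, in 5-7 bins. The Hb/peptide lifetime ratio was calculated from the force versus lifetime data.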

[3] = test system: 3.L2 TCR T-cell response; conditions: relative activity of well-characterized ligands; ref [6], [36]; cited from earlier work
[4] = test system: 3.L2 TCR; conditions: 3D SPR; ref [6]; cited from earlier work
[5] = test system: 3.L2 TCR on CD4^+ 3.L2 T cells; assay: Micropipette adhesion frequency assay, CD4+ 3.L2 T cells; type: binding, mouse; conditions: T cells treated with anti-CD4 GK1.5, 20 μg/ml
Procedure, shortened: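 T cells were incubated 30min at 4°C with 20μg/ml anti-CD4 GK1.5, then tested with the same antibody present. Micropipette contacts were made with pMHC-coated RBCs, and adhesion frequency counted from 50 contacts per cell pair over a range of contact times. A least-squares fit to the probabilistic kinetic equation, using measured TCR and pMHC densities, gave AcKa and koff. On-rate = AcKa × koff.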

[6] = test system: 3.L2 TCR on T cells; assay: Thermal fluctuation assay; type: binding, mouse; conditions: T cells treated with anti-CD4 GK1.5; zero force
Procedure, shortened: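 Cells were pretreated 30min at 4°C with 20μg/ml anti-CD4 GK1.5, and the antibody was kept in the chamber during measurement. A biomembrane force probe bead bearing subsaturating biotinylated pMHC-II contacted the T cell. Bond lifetime ran from reduction to resumption of bead thermal fluctuations. koff was taken from the negative slope of ln(events with lifetime > t_b) versus t_b.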

[7] = target: CD4 (mouse (endogenous in 3.L2 transgenic mouse T cells)) (UniProt P06332); assay: micropipette adhesion frequency assay
Chain of UniProt P06332 (P06332 27-457): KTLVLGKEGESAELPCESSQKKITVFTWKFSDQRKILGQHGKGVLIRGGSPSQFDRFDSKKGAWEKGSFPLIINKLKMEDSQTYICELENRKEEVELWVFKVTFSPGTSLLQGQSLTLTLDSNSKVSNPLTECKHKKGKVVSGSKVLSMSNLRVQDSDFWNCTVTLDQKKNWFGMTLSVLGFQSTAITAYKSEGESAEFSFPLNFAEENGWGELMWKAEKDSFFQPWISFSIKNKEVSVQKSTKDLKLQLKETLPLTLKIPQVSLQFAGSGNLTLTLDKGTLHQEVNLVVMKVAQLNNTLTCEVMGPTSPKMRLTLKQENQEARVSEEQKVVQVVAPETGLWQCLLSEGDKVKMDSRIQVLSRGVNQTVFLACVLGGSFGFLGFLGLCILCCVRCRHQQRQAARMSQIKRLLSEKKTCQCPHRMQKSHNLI

Row | Substance | Bond lifetime versus force [2] | Bond type under force [2] | Force at maximum ratio of bond lifetime of Hb to that of the peptide [2] | Classification of Ligand [3] | other results
1 | ANERADLIAYLKQATK [MCC] | – | – | – | – | Adhesion frequency Pa, noncognate pMHC-II, very high site density [1]: < 5%
2 | GKKVITAFAEGLK [A72] | decreases monotonically with increasing force | slip-only bonds | 10-15 pN | Weak antagonist | Detectability by SPR (earlier work) [4]: not previously detectable using SPR
3 | GKKVITAFIEGLK [I72] | decreases monotonically with increasing force | slip-only bonds | 10-15 pN | Antagonist | –
4 | GKKVITAFNEGLK [Hb] | – | catch-slip bonds | – | Agonist | Effective 2D on-rate, Ackon, with CD4 blocking ([5]; calculated as AcKa × koff): 3.16 ± 0.42 × 10^−4 μm^4s^−1; 2D off-rate, koff (adhesion frequency assay)**, with CD4 blocking ([5]; zero force): 1.89 ± 0.31 s⁻¹; 2D off-rate, koff (thermal fluctuation assay)*, with CD4 blocking [6]: 1.41 ± 0.17 s⁻¹
5 | GKKVITAFTEGLK [T72] | – | catch-slip bonds | – | Weak agonist | –
6 | moth cytochrome c (MCC) peptide 88-103 bound to I-E^k (peptide-MHC) | – | – | – | – | adhesion frequency [7]: < 5%
